Screens (PubChem BioAssay)
Mdm2 ligase inh = MDM2-luciferase reporter signal enhancers, primary screen, MDM2 E3 ligase inhibitor project, cell-based, luminescence, 1536-well. E3 ubiquitin-protein ligase Mdm2 (Homo sapiens), Q00987. cell-based MDM2 ubiquitination luciferase reporter, 2 h; 0 = plate control, 100 = twice control, blank-subtracted. signal enhancement, % at 5 µM. 0.11% of 210,000 active;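 active = signal enhancement of 30% or more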;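 also: luminescence tracks abundance of the self-degrading MDM2-luciferase fusion protein; higher signal means inhibition of MDM2 E3 ligase activity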
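Material: stable MDM2–luciferase fusion reporter cells / Quantity: 2000 cells/well / Dosing: single 5 µM compound dose, 0.2% final DMSO / Buffer or medium: DMEM / Schedule: 4 h cell settling then 2 h compound exposure, 37 °C / Detection: luminescence with SteadyLite reagent, 15 min at room temperature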
p97 inhibitor = inhibitors of human p97 ATPase, primary screen, biochemical | recombinant p97 ATPase, Kinase-Glo ATP luminescence, 3 h | inhibition, % at 8 µM | 0.42% of 220,000 active | Transitional endoplasmic reticulum ATPase (Homo sapiens), P55072; in the data active = inhibition above about 15%;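 also: 0% = DMSO vehicle and 100% = wells lacking enzyme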
Target sequence (P55072 whole entry, looked up): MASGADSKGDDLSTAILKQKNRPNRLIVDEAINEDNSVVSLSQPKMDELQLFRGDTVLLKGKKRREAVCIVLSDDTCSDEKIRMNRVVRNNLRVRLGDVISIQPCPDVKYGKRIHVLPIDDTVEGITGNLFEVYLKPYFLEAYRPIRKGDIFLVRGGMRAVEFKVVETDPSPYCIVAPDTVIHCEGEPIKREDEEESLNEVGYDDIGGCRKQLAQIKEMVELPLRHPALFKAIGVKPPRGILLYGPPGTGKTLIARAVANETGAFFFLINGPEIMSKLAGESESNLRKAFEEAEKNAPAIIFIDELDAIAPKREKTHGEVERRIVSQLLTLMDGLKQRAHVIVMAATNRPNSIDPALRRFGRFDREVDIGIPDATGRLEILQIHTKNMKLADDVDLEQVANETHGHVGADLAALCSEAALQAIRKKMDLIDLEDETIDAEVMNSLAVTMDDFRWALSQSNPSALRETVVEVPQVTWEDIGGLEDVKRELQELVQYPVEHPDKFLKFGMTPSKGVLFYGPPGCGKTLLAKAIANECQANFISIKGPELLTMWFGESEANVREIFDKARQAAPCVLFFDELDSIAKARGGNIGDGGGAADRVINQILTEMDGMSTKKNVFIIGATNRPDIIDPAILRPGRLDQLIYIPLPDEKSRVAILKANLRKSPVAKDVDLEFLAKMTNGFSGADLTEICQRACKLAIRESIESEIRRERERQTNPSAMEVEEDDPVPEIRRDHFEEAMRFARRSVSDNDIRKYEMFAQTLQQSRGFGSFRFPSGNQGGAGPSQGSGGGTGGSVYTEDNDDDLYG
PKD1 kinase inh = inhibitors of human PKD1 kinase, biochemical, fluorescence polarization; Serine/threonine-protein kinase D1 (Homo sapiens), Q15139; PKD1 kinase fluorescence polarization assay; inhibition, % (concentration not given with the values); 0.056% of 200,000 active; in the data active = inhibition above about 50%
KCC2 mod = KCC2 cotransporter modulators, thallium flux, primary screen, cell-based, HEK293 KCC2, FluoZin-2 fluorescence, MLSMR. 2.2% of 190,000 active. Solute carrier family 12 member 5 (Homo sapiens), Q9H2X9. KCC2 cells, thallium flux FluoZin-2 fluorescence. B-score of Tl+ flux slope (higher = more flux/activation; lower = inhibition) at 10 µM;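 active = thallium flux slope and its plate-corrected score both differing from the plate sample mean at a set confidence after two filtering rounds, in either direction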;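 also: slope of fluorescence scaled to starting intensity during 10 to 20 s after thallium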
ROMK primary = ROMK potassium channel modulators, primary screen, cell-based, thallium flux, MLSMR library; Tet-inducible ROMK, thallium flux fluorescence; actives lie on both sides; B-score at 10 µM; ATP-sensitive inward rectifier potassium channel 1 (Homo sapiens), P48048; 2% of 130,000 active;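 active = signal ratio slope over the read window, or its plate-corrected B-score, at least 3 SD from the plate mean, either direction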;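 also: B-score of the F/F0 ratio slope over 7 to 12 s after thallium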
Redox H2O2 prof = compounds producing H2O2 with reducing agent – biochemical, NIH compound library profiling, artefact control for MLSCN library redox annotation, primary screen. DTT-dependent redox cycling H2O2, phenol red/HRP absorbance; 100% = 100 µM peroxide control, 0% = buffer. activation, % at 10 µM. 0.03% of 200,000 active. AID 878, 2007;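 active = activation of at least 50% relative to the plate's high and low controls in the primary single-dose screen; inactive = activation below 50%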;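 also: compound incubated with DTT at 0.8 mM final as the reducing agent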
KCC2 sec1 = KCC2 modulators in sodium-free buffer, confirmation, cell-based, HEK293 KCC2, thallium flux, secondary assay. shares compounds with KCC2 mod. AID 1713, 2009. normalised thallium flux (F/F0 slope) at 10 µM. 15% of 3,700 active. FluoZin2 fluorescence; hits give high values;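 active = thallium flux slope above the same plate's solvent-only control mean plus 3 SD; inconclusive = the two replicate wells disagree; inactive = no significant difference from solvent-only control wells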
KCC2 bumet counter = thallium flux persisting under bumetanide in KCC2 cells, confirmation, counter-screen for KCC2 modulator project, cell-based, HEK293 KCC2, FluoZin2, secondary assay 3 | AID 1714, 2009 | HEK293-KCC2 + bumetanide/ouabain; hits give high values | normalized thallium flux at 10 µM | shares compounds with KCC2 mod | 49% of 3,700 active;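 active = thallium entry rate above the same plate's blocked-transporter control wells by more than 3 SD; inconclusive = the two repeat wells disagree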;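 also: raw slope of fluorescence over initial fluorescence between 10 and 20 s after thallium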
KCC2 secondary2 = KCC2 modulators without ouabain present, confirmation, cell-based, HEK293 KCC2, thallium flux, FluoZin2, secondary assay 2. normalized thallium flux at 10 µM. 23% of 3,700 active. thallium flux FluoZin2 fluorescence; actives lie on both sides; F/F0 rise rate, 10–20 s post-thallium. shares compounds with KCC2 mod. AID 1715, 2009;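 active = thallium flux slope more than 3 SD above or below the plate's solvent-only control mean, mostly below; inconclusive = the two repeat wells disagreed; inactive = no significant shift from solvent-only controls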;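 also: raw slope with 0.1% DMSO as baseline and bumetanide as block control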
HEK293 Tl flux = thallium flux modulation in parental HEK cells, confirmation, counter-screen for KCC2 modulator project, cell-based, counterscreen 1; shares compounds with KCC2 mod; HEK293 parental cells, thallium flux FluoZin2, ouabain; baseline-ratio fluorescence slope, 10–20 s after thallium; thallium flux rate (normalised fluorescence) at 10 µM; 46% of 3,700 active; AID 1716, 2009;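 active = thallium flux rate significantly above the same plate's solvent-only control wells, beyond their mean plus 3 SD; inconclusive = the two replicate wells gave conflicting results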
KCC2 retest ouab = KCC2 inhibitors and activators, ouabain retest, confirmation, HEK-KCC2 cells; AID 1717, 2009; 48% of 3,700 active; HEK293-KCC2, thallium flux FluoZin2 fluorescence; bidirectional: low = inhibitor, high = activator; shares compounds with KCC2 mod; raw Tl+ flux slope (below DMSO = inhibition, above = activation) at 10 µM;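 active = thallium flux slope beyond 3 SD from same-plate DMSO control mean in most replicates, usually higher, sometimes lower; inconclusive = repeat tests gave conflicting results; inactive = no significant difference from controls in most replicates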;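 also: slope of initial-normalized fluorescence between seconds 10 and 20 after thallium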
HEK counter2 = native HEK Tl+ uptake effects, second counter-screen – HEK cells, counterscreen 2, counter-screen for KCC2 modulator project, confirmation; shares compounds with KCC2 mod; HEK293 parental, thallium flux FluoZin-2 fluorescence slope; thallium flux slope at 10 µM; 33% of 3,700 active;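 active = thallium flux slope above the same plate's solvent-control mean plus 3 SD in both duplicate wells; inconclusive = duplicate wells that disagreed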;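 also: run without ouabain in cells lacking the KCC2 cotransporter; slope of fluorescence scaled to its starting value between 10 and 20 s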
Active calls of the source: *; ? = inconclusive; nt = no result shown. Most compounds without a hit are left out; they make up all but 3.4% or so of the library.

SMILES | Mdm2 ligase inh | p97 inhibitor | PKD1 kinase inh | KCC2 mod | ROMK primary | Redox H2O2 prof | KCC2 sec1 | KCC2 bumet counter | KCC2 secondary2 | HEK293 Tl flux | KCC2 retest ouab | HEK counter2
C(=C\c1ccccc1)/CN1CCN(Cc2ccc3c(c2)OCCO3)CC1 | -3 | 0 | -7 | 3.4* | nt | 1 | 0.0083 | 0.005 | 0.035 | 0.008 | 0.021 | 0.011
CC1CCC(=C(C#N)C(=O)Nc2cccc(Cl)c2)CC1 (centres undefined) | 2 | 5 | -9 | 0.87 | nt | 2 | nt | nt | nt | nt | nt | nt
O=C(CC12CC3CC(CC(C3)C1)C2)N/N=C/c1ccc([N+](=O)[O-])o1 | -5 | 9 | -6 | -0.0083 | nt | 0 | nt | nt | nt | nt | nt | nt
Cc1ccc(C)c(N2CCN(C(=O)CCCn3c(=S)[nH]c4cc5c(cc4c3=O)OCO5)CC2)c1 | -10 | 4 | -2 | 3.4* | nt | 4 | 0.0058 | 0.016* | 0.03 | 0.01* | ? | 0.012
Cc1nc(CNC(=O)c2cc(COc3ccc(F)cc3Cl)on2)cs1 | -10 | -1 | -3 | -4.6* | -0.57 | -2 | 0.0065 | 0.0064 | 0.033 | 0.0043 | 0.015* | 0.011
S=c1[nH]nc(-c2cccc(Cl)c2)n1/N=C/c1ccco1 | -4 | 0 | nt | 14* | nt | nt | ? | 0.021* | 0.038 | 0.018* | 0.031* | 0.012
CCOc1ccccc1-c1nc(C(N)=O)c2[nH]c(=O)n(-c3cccc(C)c3)c2n1 | -53 | -4 | 14 | nt | -0.91 | -4 | nt | nt | nt | nt | nt | nt
O=C(NCC(=O)N(c1ccccc1)C(C(=O)NC1CCCC1)c1cccnc1)c1ccco1 (centres undefined) | nt | 12 | -4 | 0.44 | nt | 2 | nt | nt | nt | nt | nt | nt
CCCCCCCCn1ccc(=N)cc1 | -41 | -3 | nt | 0.44 | -0.77 | nt | nt | nt | nt | nt | nt | nt
O=C(NCc1ccc2c(c1)OCO2)c1ccc(COc2cc(Cl)ccc2Cl)o1 | -13 | -12 | -10 | -5.7* | -0.86 | 0 | 0.0077 | 0.0043 | 0.023* | 0.0069 | 0.015* | 0.0095
CC(NC(=O)c1sc2ccccc2c1Cl)C1CCCO1 (centres undefined) | -8 | -2 | -3 | 0.58 | nt | 0 | nt | nt | nt | nt | nt | nt
CCCSc1ccc(C(=O)Nc2ccc(F)cc2F)cn1 | -22 | 0 | -9 | -1.9 | -0.44 | 0 | nt | nt | nt | nt | nt | nt
O=C(NC(=S)NCc1cccnc1)c1cc2ccccc2o1 | 8 | 5 | 0 | 42* | -0.71 | 0 | 0.03* | 0.088* | 0.049* | 0.049* | 0.053* | 0.048*
CCc1cccc(CC)c1-n1c(SCC(=O)c2c(N)n(C)c(=O)n(C)c2=O)nnc1-c1cccnc1 | 6 | 3 | 4 | 0.94 | -0.092 | 1 | nt | nt | nt | nt | nt | nt
Cc1ccccc1NC(=S)N(Cc1ccccn1)Cc1ccccc1Cl | 1 | -2 | 10 | -0.087 | -1.3 | -2 | nt | nt | nt | nt | nt | nt
COc1ccccc1-c1nc(=S)c(C(C)=O)c(C)[nH]1 | -15 | 5 | nt | 1.2 | 0.17 | nt | nt | nt | nt | nt | nt | nt
N#Cc1ccccc1Sc1ccccc1C(=O)OCc1nnc(-c2ccccc2)o1 | -20 | 3 | -8 | -3.8* | nt | 2 | ? | 0.0059 | 0.031 | 0.01* | ? | 0.011
Cc1ccc(C(=O)Nc2nc(=O)n(C(=O)c3ccccc3Cl)s2)cc1 | 28 | 1 | -7 | -7.2* | -2.3 | 0 | 0.0061 | ? | 0.024* | 0.0063 | 0.012* | 0.0089
CN(c1ccccc1)c1ccc(/C=C(\C#N)c2nnc3n2CCCCC3)cc1[N+](=O)[O-] | -2 | 2 | -12 | -0.42 | nt | 1 | nt | nt | nt | nt | nt | nt
CCOC(=O)Cc1csc(NC(=S)NC(=O)c2ccc(F)cc2)n1 | -19 | 1 | -7 | 11* | 1.4 | -3 | 0.0072 | 0.039* | 0.041* | 0.03* | 0.046* | 0.02*
CC1=C(C(=O)OC(C)C)C(c2ccc(N(C)C)cc2)C2=C(CC(C)(C)CC2=O)N1 (centres undefined) | -8 | -4 | -2 | -1.9 | nt | -2 | nt | nt | nt | nt | nt | nt
CCOc1ccc(OCc2ccc(C(=O)N/N=C(\C)c3ccccn3)cc2)cc1 | 23 | 3 | 2 | 9* | -1.5 | -2 | 0.011 | 0.024* | 0.031 | 0.029* | 0.03* | ?
CC1(C)N([O-])C(c2ccccc2)=C[N+](=O)C1(C)C | -16 | 1 | -8 | 0.1 | nt | 0 | nt | nt | nt | nt | nt | nt
CC(C)S(=O)(=O)c1nsc2nc(=O)c(/C=C3\C=Nc4ccccc43)c(N)n12 | -6 | 11 | -12 | -0.35 | 1.7 | -1 | nt | nt | nt | nt | nt | nt
CCN(CC)c1ccc(CN(C(=O)c2cc(OC)c(OC)c(OC)c2)C2CCS(=O)(=O)C2)cc1 (centres undefined) | -23 | -3 | 7 | nt | nt | -1 | nt | nt | nt | nt | nt | nt
O=S(=O)(Nc1ncnc2sc3c(c12)CCC3)c1ccc2ccccc2c1 | -15 | 0 | -1 | -3.1* | -0.21 | 0 | 0.0076 | 0.0056* | 0.029 | 0.0076 | 0.016 | 0.01
CC1(C)CC(=O)c2sc(NC(=O)c3ccco3)nc2C1 | -11 | -11 | 1 | -0.0067 | nt | -2 | nt | nt | nt | nt | nt | nt
